Reference: ChEMBL document CHEMBL1153529, “Synthesis of fluorinated brassinosteroids based on alkene cross-metathesis and preliminary biological assessment” (J Med Chem, 2009)
Calls of active or inactive are those of the source. The calls are words filed in the database; no cut-off is given here.

Tests used:
CCRF-CEM = assay: Cytotoxicity against human CEM cells after 72 hrs by calcein-AM assay; type: functional, cell-based
Outline: (§1)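 Human normal fibroblast BJ, T-lymphoblastic leukemia CEM and breast carcinoma MCF-7 cells exposed for 72 h to six serial 4-fold dilutions of compound. Surviving cell proportion read by calcein-AM assay and IC50 calculated. Mean ± SD of three independent experiments, each in triplicate. 28-Homocastasterone served as positive control.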

Phaseolus vulgaris [1] = assay: Brassinolide type activity in Phaseolus Vulgaris L., cv. Pinto assessed as difference of prolongation of second internode at 0.1 umol/L by second-internode bioassay relative to control; type: functional
Outline: (§2)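 Bean second-internode bioassay. Compound applied in lanolin; second-internode length measured 5 days after application. Activity taken as the difference in internode prolongation (mm) between treated and control plants. Reported concentrations were 10^-10, 10^-7 and 10^-12 mol/L. Mean ± SD.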

MCF7 = assay: Cytotoxicity against human MCF7 cells after 72 hrs by calcein-AM assay; type: functional, cell-based; details: MCF7, 72 h; outline: as §1
Rattus norvegicus [2] = species: Rattus norvegicus; assay: Displacement of [35S]tert-butylbicyclo[ 2.2.2]phosphorothionate from GABAA receptor in Wistar rat brain membrane at 100 nM relative to control; type: cell membranes
Outline: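 Membranes from male Wistar rat brain incubated 1 h at 37 °C with 2 nM [35S]TBPS and test compound at 100 nM. Binding expressed as % of buffer-only control samples. Mean ± SD of triplicates or quadruplicates. Kruskal-Wallis global test, then Mann-Whitney-Wilcoxon against control.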

BJ = assay: Cytotoxicity against human BJ cells after 72 hrs by calcein-AM assay; type: cell-based; outline: as §1
Rattus norvegicus [3] = species: Rattus norvegicus; assay: Inhibition of [35S]tert-butylbicyclo[ 2.2.2]phosphorothionate binding to GABAA receptor in Wistar rat brain membrane relative to control; type: cell membranes
Outline: (§3)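 Male Wistar rat brain membranes incubated 1 h at 37 °C with 2 nM [35S]TBPS and compound at 1 nM to 10 μM, in duplicates. IC50 estimated as the steroid concentration giving half-maximal inhibition of binding. Imax is the maximal suppression of binding.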

[4] = Inhibition of [35S]tert-butylbicyclo[ 2.2.2]phosphorothionate binding to GABAA receptor in Wistar rat brain membrane; type: cell membranes; outline: as §3
Phaseolus vulgaris [5] = assay: Brassinolide type activity in Phaseolus Vulgaris L., cv. Pinto assessed as difference of prolongation of second internode at 1 pmol/L by second-internode bioassay relative to control; type: functional; outline: as §2

SMILES | IC50 (CCRF-CEM) [µM] | Activity (Phaseolus vulgaris [1]) | IC50 (MCF7) [µM] | Activity (Rattus norvegicus [2]) [%] | Activity (BJ) | Imax (Rattus norvegicus [3]) [%] | IC50 [4] [nM] | Activity (Phaseolus vulgaris [5]) [mm]
C[C@H]([C@@H](O)[C@H](O)CC(F)(F)C(F)(F)C(F)(F)F)[C@H]1CC[C@H]2[C@@H]3COC(=O)[C@H]4C[C@H](O)[C@H](O)C[C@]4(C)[C@H]3CC[C@]12C | > 50 | Active | > 50 | 95.1 | Non-toxic | – | – | –
CC(C(O)C(O)CC(F)(F)C(F)(F)C(F)(F)C(F)(F)C(F)(F)C(F)(F)F)C1CCC2C3CC(=O)C4CC(O)C(O)CC4(C)C3CCC12C (centres undefined) | > 50 | – | > 50 | – | Non-toxic | – | – | –
C[C@H]([C@@H](O)[C@H](O)CC(F)(F)C(F)(F)C(F)(F)C(F)(F)C(F)(F)C(F)(F)F)[C@H]1CC[C@H]2[C@@H]3COC(=O)[C@H]4C[C@H](O)[C@H](O)C[C@]4(C)[C@H]3CC[C@]12C | > 50 | – | > 50 | 47.2 | Non-toxic | 57.9 | 900 | –
CC[C@@H](C(C)C)[C@@H](O)[C@H](O)[C@@H](C)[C@H]1CC[C@H]2[C@@H]3CC(=O)[C@H]4C[C@H](O)[C@H](O)C[C@]4(C)[C@H]3CC[C@]12C | 13 | – | > 50 | – | Non-toxic | – | – | –
C[C@H]([C@@H](O)[C@H](O)CC(F)(C(F)(F)F)C(F)(F)F)[C@H]1CC[C@H]2[C@@H]3CC(=O)C4C[C@H](O)[C@H](O)C[C@]4(C)[C@H]3CC[C@]12C (some centres undefined) | > 50 | – | > 50 | – | Non-toxic | – | – | –
CC(=O)[C@H]1CC[C@H]2[C@@H]3CC[C@H]4C[C@H](O)CC[C@]4(C)[C@H]3CC[C@]12C [BREXANOLONE] | – | – | – | 56.2 | – | 79 | 80 | –
C[C@H]([C@@H](O)[C@H](O)CC(F)(C(F)(F)F)C(F)(F)F)[C@H]1CC[C@H]2[C@@H]3COC(=O)[C@H]4C[C@H](O)[C@H](O)C[C@]4(C)[C@H]3CC[C@]12C | > 50 | 15.9 mm | > 50 | 56.6 | Non-toxic | 59.4 | 100 | 10.7
CC(C(O)C(O)CC(F)(F)C(F)(F)C(F)(F)F)C1CCC2C3CC(=O)C4CC(O)C(O)CC4(C)C3CCC12C (centres undefined) | 35.3 | – | 48.2 | – | Non-toxic | – | – | –
